Results from different studies.
Protocols differ between the studies behind these lines.
Effect on: cell growth or viability

COc1ccccc1Cn1nc(-c2ccc(CO)o2)c2ccccc21
IC50 (HuCCT-1; ATP luminescence): > 46 µM

O=P1(c2ccccc2)CCCCC1
IC50 (HaCaT; MTT; 72 h): > 100 µM

Cc1ccc(S(=O)(=O)[O-])cc1.Nc1c([I+]c2ccccc2)c(=O)oc2ccccc12
IC50 (HaCaT; MTT; 48 h): 35 µg/mL

COc1cccc2c1C(=O)c1c(O)c3c(c(O)c1C2=O)C[C@@](O)(C(=O)CO)C[C@@H]3O[C@H]1C[C@H](N)[C@H](O)[C@H](C)O1
IC50 (HPAF-II; ATP luminescence; 72 h): 0.7 µM

O=C1CS/C(=N\c2ccc(F)cc2O)N1c1nnc(-c2ccc(C(F)(F)F)cc2/N=C2\SCC(=O)N2c2ccc(F)cc2O)s1
IC50 (WI-38; MTT): 20.5 µM

CCCCn1cnc2ccc(-c3ccc(NC(=O)C4CCC4)nc3)cc2c1=O
IC50 (HCC827; CCK-8; 72 h): 6.31 µM

OCc1ccc(-c2nn(Cc3ccncc3)c3ccccc23)o1
IC50 (HuCCT-1; ATP luminescence): > 46 µM

CCCCn1cnc2ccc(-c3ccc(NC(=O)NCC)nc3)cc2c1=O
IC50 (HCC827; CCK-8; 72 h): > 10 µM

O=C1CSC(=Nc2cc([N+](=O)[O-])ccc2[N+](=O)[O-])N1c1nnc(-c2ccc(C(F)(F)F)cc2N=C2SCC(=O)N2c2cc([N+](=O)[O-])ccc2[N+](=O)[O-])s1
IC50 (WI-38; MTT): 89.2 µM

CCCn1cnc2ccc(-c3ccc(NC(=O)CNC(C)C)nc3)cc2c1=O
IC50 (HCC827; CCK-8; 72 h): > 10 µM

OCc1ccc(-c2nn(Cc3ccccn3)c3ccccc23)o1
IC50 (HuCCT-1; ATP luminescence): > 46 µM

CCCCC(=O)Nc1ccc(-c2ccc3ncn(CCCC)c(=O)c3c2)cn1
IC50 (HCC827; CCK-8; 72 h): 0.13 µM

COc1cccc2c1C(=O)c1c(O)c3c(c(O)c1C2=O)C[C@@](O)(C(=O)CO)C[C@@H]3O[C@H]1C[C@H](N)[C@H](O)[C@H](C)O1
IC50 (WI-38; MTT): 52.6 µM

CCCCC(=O)Nc1ccc(-c2ccc3ncn(CCF)c(=O)c3c2)cn1
IC50 (HCC827; CCK-8; 72 h): 0.36 µM

CC(C)=CCc1ncc(/C=C2\NC(=O)[C@H](C(C)C)NC2=O)[nH]1
IC50 (ASPC1; SRB): > 15 µM

Cc1cccc(NC(=O)Nc2ccc(-c3ccc4ncn(Cc5ccccc5)c(=O)c4c3)cn2)c1
IC50 (HCC827; CCK-8; 72 h): 7.31 µM

OCc1ccc(-c2nn(Cc3cccnc3)c3cccnc23)o1
IC50 (HuCCT-1; ATP luminescence): > 46 µM

COc1cccc(N=C2SCC(=O)N2c2nnc(-c3ccc(C(F)(F)F)cc3N=C3SCC(=O)N3c3cccc(OC)c3)s2)c1
IC50 (WI-38; MTT): 82.1 µM

CC(C)C(=O)Nc1ccc([N+](=O)[O-])c(C(F)(F)F)c1
IC50 (HaCaT; MTS; 48 h): > 100 µM
